Rows were chosen to be rich in hits. Some 3.2% of all compounds tested hit in one or more screens of this group.
Ec RNAP inh: inhibitors of Escherichia coli RNA polymerase; E. coli RNA polymerase, fluorescence transcription assay; inhibition, %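 (tested at 10 µM)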; 62,000 tested, 0.2% active; in the data active means inhibition above about 20%;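 further: 0% = enzyme without compound and 100% = no enzyme blank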
JNK3 blocker: blocks human JNK3 kinase activity. P53779. purified JNK3 kinase activity, HTS. inhibition, % at 8 µM. 60,000 tested, 0.61% active; in the data active means inhibition above about 17%;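 further: 0% = DMSO and 100% = reference inhibitor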
Target sequence (P53779 whole entry, looked up): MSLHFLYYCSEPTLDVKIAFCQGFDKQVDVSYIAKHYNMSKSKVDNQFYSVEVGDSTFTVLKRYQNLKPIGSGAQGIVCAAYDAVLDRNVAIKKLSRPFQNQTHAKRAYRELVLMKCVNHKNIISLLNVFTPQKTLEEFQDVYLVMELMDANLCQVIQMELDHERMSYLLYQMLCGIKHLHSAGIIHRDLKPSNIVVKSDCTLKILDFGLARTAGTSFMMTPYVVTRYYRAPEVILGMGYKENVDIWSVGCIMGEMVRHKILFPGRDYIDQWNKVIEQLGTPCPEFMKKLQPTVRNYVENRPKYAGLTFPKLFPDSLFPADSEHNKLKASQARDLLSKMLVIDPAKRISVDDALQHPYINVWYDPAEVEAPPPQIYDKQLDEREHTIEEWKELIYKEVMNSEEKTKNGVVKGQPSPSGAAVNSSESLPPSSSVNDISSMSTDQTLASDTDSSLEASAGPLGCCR
RORA act: activators of human nuclear receptor RORA; P35398; CHO-K1 Gal4-RORA LBD luciferase reporter, luminescence; percent increase over mock-subtracted basal signal; activation, % at 10 µM; 65,000 tested, 1.5% active; AID 560;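 active means activation above the mean of all tested compounds plus 3 SD, cut at about 49% in these data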;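 further: 0% = DMSO-treated RORA cells and 100% = added signal equal to DMSO minus mock-transfected cells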
SF-1 act: SF-1 (human) activation. Q13285. CHO-K1 Gal4-SF-1 LBD luciferase reporter; % increase over DMSO SF-1-specific signal. activation, % at 10 µM. 65,000 tested, 1.9% active;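 active means activation above the mean activation of all tested compounds plus 3 SD, cut at about 50% in these data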
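System: CHO-K1 cells with Gal4–hSF-1 LBD chimera plus Gal4-driven luciferase; quantity: 4,000 CHO-K1 cells per well; compound: one dose, 10 µM compound, 1% DMSO; times: 20 h compound treatment, 37 °C; measured by: SteadyLite luciferase luminescence; read-out: percent activation versus DMSO; benchmarks: DMSO and mock-transfected background; replicates: one test per compound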
BAP1 block: inhibitors of human BAP1 deubiquitinase; Q92560; recombinant BAP1, Ub-AMC hydrolysis fluorescence kinetic; active compounds read low; activity remaining (% of control), % at 20 µM; 72,000 tested, 0.48% active;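 active means activity remaining at or below 50% of control, provided the compound also passes the data quality filters; inactive means the rest, including low values that fail the filters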;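 further: 100% = DMSO wells rate and 0% = substrate alone blank rate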
* hit, by the source's call; i = inactive; · = not tested or not shown.

SMILES	Ec RNAP inh	JNK3 blocker	RORA act	SF-1 act	BAP1 block
COc1ccccc1N(CC(=O)Nc1ccc2c(c1)OCCO2)S(C)(=O)=O	0.8	-0.5	1.9	15.7	93.6
COc1cccc(CC(NC(C)=O)C(=O)NC2CCN(c3c4c(nc5ncnn35)CCC4)CC2)c1 (stereo not drawn)	12.0	-0.4	21.3	71.8*	94.5
CCOC(=O)CSC1=C(C#N)C(c2ccc(C)s2)CC(=O)N1 (stereo not drawn)	6.7	2.9	54.2*	25.6	90.2
CCc1nnc(NC(=O)Nc2ccc(OC)cc2)s1	11.1	·	40.1	18.7	103.1
Cc1ccc(NC(=O)c2cc(N(C)C)ccc2[P+](=O)O)cc1	-4.4	·	69.2*	14.2	·
COc1ccc(CNC(=O)Nc2ccc(OC)cc2)cc1	0.6	-3.1	-0.1	23.2	99.6
Nc1nc(NC(=O)c2cccs2)nn1-c1ccccc1	20.9*	1.7	38.0	77.2*	90.1
c1ccc2c(c1)NC1(CCCC1)n1c-2nc2ccccc21	·	-2.0	40.4	59.3*	i
CCCC(=O)Nc1cccc(NC(=O)c2ccc3c(c2)OCO3)c1	-2.5	-2.2	15.3	-6.2	91.1
CC(=O)c1c[nH]c2ccc(C)cc2c1=O	5.9	·	-0.1	-9.5	56.7
N#Cc1c(-c2ccccc2)nc(N2CCOCC2)[nH]c1=O	·	3.6	-8.8	5.1	98.2
CC12CCC(C(=O)n3c1nc1ccccc13)C2(C)C (stereo not drawn)	3.1	1.6	8.5	0.1	104.7
O=C(Nc1ccncc1)c1cncc(Br)c1	3.6	-1.9	-10.1	14.9	158.6
COc1cc(C(=O)NCc2cn3ccccc3n2)cc(OC)c1OC	·	57.9*	-3.6	3.4	94.5
Cc1nn(-c2nc3ccccc3[nH]2)c(N)c1-c1ccccc1	3.2	5.4	54.3*	31.2	66.9
CCCCc1cc(=O)oc2cc(OCC(=O)N(CC)CC)c(Cl)cc12	-0.2	-5.8	6.3	-18.2	79.5
COc1cccc(NC(=O)c2cccc(OC)c2OC)c1	11.4	6.1	38.5	30.9	85.8
Nc1nc2ccccc2n1C(=O)CCc1ccccc1	6.8	-1.9	45.2	67.3*	93.9
CCOc1ccc(NC(=O)Cn2nnc(-c3ccccc3NC(=O)C3CC3)n2)cc1	23.7*	-8.3	-12.1	11.7	92.1
Cc1ccc2nc(Cc3ccc(N)cc3)oc2c1	4.1	20.5*	38.9	67.8*	73.5
C=CCn1c(SCC(=O)O)nnc1-c1cccc(Cl)c1	4.2	2.9	2.4	-6.3	108.1
Cc1nn(-c2nc3ccccc3s2)c(N)c1Sc1ccc(F)cc1	-9.1	0.9	25.9	63.0*	·
Cc1ccc(S(=O)(=O)C2(C(=O)N(C)C3CCCCC3)CC2)cc1	2.2	3.2	4.2	5.5	99.5
Cc1cc(NC(=O)NC(=O)c2cccc(OC(F)(F)C(F)F)c2)n[nH]1	-4.7	2.6	52.4*	81.3*	59.6
Cc1cc(=O)c2n(Cc3ccc(Cl)cc3)nc[n+]2[nH]1	48.9*	-11.8	5.3	-14.2	99.8
SMILES	Ec RNAP inh	JNK3 blocker	RORA act	SF-1 act	BAP1 block
CC1CCc2c(sc(NC(=O)c3noc4c3CCCC4)c2C(N)=O)C1 (stereo not drawn)	7.5	2.2	100.8*	49.9*	130.7
S=c1[nH]nc(Cc2ccccc2)n1Cc1ccco1	6.2	-1.3	-7.9	0.1	99.5
COc1ccc(CC(NC(C)=O)C(=O)NC2CCN(c3c4c(nc5ncnn35)CCC4)CC2)cc1 (stereo not drawn)	4.8	2.1	-5.8	-9.9	98.9
O=C(NCCN1CCOCC1)c1cc(-c2cccs2)on1	0.5	5.8	67.5*	34.6	101.8
Cc1nc2ccccc2c2oc(C(=O)NCC3COc4ccccc4O3)cc12 (stereo not drawn)	5.0	-5.3	-10.9	-16.1	115.0
COc1ccc(NC(=O)Nc2nccs2)cc1	9.3	1.6	64.3*	73.2*	91.8
Cn1cc(Cl)c(-c2nc3ccccc3[nH]2)n1	6.6	·	55.6*	44.1	108.6
O=C(CCCN1CCOCC1)c1ccc2c(c1)OCCO2	2.0	-1.4	28.8	55.7*	98.0
CCC(Sc1ccc(C(=O)O)cc1)C(=O)O (stereo not drawn)	4.8	-12.2	21.8	10.0	100.4
O=C(Nc1ccc2c(c1)OCO2)c1ccc(CN2CCOCC2)cc1	8.1	-2.9	49.4*	51.7*	86.0
O=C(NCCc1ccccc1)/C(=N\O)c1ccccc1	-4.5	3.7	14.0	64.0*	139.1
Cc1nn(-c2nc3ccccc3s2)c(N)c1-c1ccc(Cl)cc1	·	3.5	25.6	19.5	59.1
COC(=O)c1cccc(NC(=O)CSc2ncn[nH]2)c1	10.1	0.6	15.1	8.0	59.6
Cn1c(=O)oc2ccc(C(=O)CSc3nnnn3-c3ccccc3)cc21	7.8	0.3	-2.5	-2.2	91.0
Cc1cc(Cl)ccc1OCCCC(=O)N1CCN(C(=O)c2ccco2)CC1	11.7	-2.8	-5.3	-8.7	99.8
O=C(CCC1=NS(=O)(=O)c2ccccc2N1)NC1CCCCCCC1	0.2	10.6	-1.4	10.1	88.9
Cc1cc(C(=O)Nc2cc(C)n(Cc3ccc(Cl)cc3)n2)no1	2.1	-2.4	0.5	-11.1	103.1
COC(=O)c1ccc(CSc2nnc3sc4ccccc4n23)o1	4.4	·	0.4	9.7	·
c1ccc(-c2cc(-c3nc(-c4cccnc4)no3)c3ccccc3n2)cc1	·	-3.5	-12.7	-13.6	69.1
CC(C)(C)C1(C)OC(C(N)=O)C(C(N)=O)O1 (stereo not drawn)	8.8	-4.0	5.8	0.4	97.0
COc1ccc(CNC(=O)c2ccc3nccnc3c2)cc1	4.7	4.1	-1.4	-0.9	103.9
CCn1c(SCC(=O)Nc2ccc(C(C)=O)cc2)nc2ccccc21	9.2	-2.2	61.8*	64.8*	96.3
C/C(=N\O)c1ccc2[nH]ccc2c1	8.0	-3.9	31.8	17.2	65.2
CN1C(=O)CSc2ccc(NC(=O)N3CCc4ccccc43)cc21	4.9	1.8	74.8*	104.8*	115.0
COc1cccc(-c2nnc3sc(-c4cccs4)nn23)c1	9.8	5.7	29.7	70.0*	115.8
SMILES	Ec RNAP inh	JNK3 blocker	RORA act	SF-1 act	BAP1 block
Nn1c(Nc2ccccc2)nc2ccccc2c1=O	3.7	-0.2	15.7	-11.2	101.8
O=c1[nH]c2ccc(S(=O)(=O)N3CCN(Cc4ccccc4)CC3)cc2[nH]c1=O	-5.9	6.0	-15.6	12.4	80.5
CN(C)c1ccc(NC(=O)Nc2ccc3snnc3c2)cc1	11.8	-14.0	56.0*	47.8	101.5
CCNc1nc(N)c(C(=O)c2ccc(Cl)s2)s1	-6.2	13.3	49.8*	31.4	106.0
O=C(c1cc(-c2cccs2)on1)N1CCOCC1	-1.5	4.2	50.9*	48.2	108.8
CCOC(=O)C1=C(c2ccccc2)OC(N)=C(C#N)C1c1ccco1 (stereo not drawn)	9.9	-6.2	-12.8	-15.6	90.3
O=c1[nH]c2cc(Cl)c(Cl)cc2[nH]c1=O	·	·	·	·	42.2*
CN(C)C(=O)c1nnc(Cc2ccc(Cl)cc2)o1	5.5	-4.0	0.4	0.3	99.6
CCOC(=O)c1c(C)[nH]c(C(=O)Nc2ccc3c(c2)OCO3)c1C	0.2	7.0	58.9*	132.1*	91.6
